Screening results as filed in PubChem BioAssay.
ASAP1 inh = blocks human ASAP1-stimulated Arf1 GTP hydrolysis; 360,000 tested, 0.19% active; GDP FP detection; Q9ULH1; inhibition, % at 16.5 µM; in the data active = inhibition above about 25%
Target sequence (Q9ULH1 325-724 limits assumed): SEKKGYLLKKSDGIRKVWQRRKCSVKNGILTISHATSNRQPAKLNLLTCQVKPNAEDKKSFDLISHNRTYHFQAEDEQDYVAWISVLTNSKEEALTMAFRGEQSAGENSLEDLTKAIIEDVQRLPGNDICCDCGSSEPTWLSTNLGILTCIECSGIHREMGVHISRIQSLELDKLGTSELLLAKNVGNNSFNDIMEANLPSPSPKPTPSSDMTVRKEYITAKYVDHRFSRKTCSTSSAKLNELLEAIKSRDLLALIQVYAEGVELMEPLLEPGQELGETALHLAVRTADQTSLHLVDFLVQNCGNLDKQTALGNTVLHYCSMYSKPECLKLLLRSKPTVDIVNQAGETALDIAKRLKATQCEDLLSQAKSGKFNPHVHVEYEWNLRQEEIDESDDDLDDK
DDE Tn7 FP inh = disrupts Tn7 cyclic peptide binding to fibrin D-Dimer-E complex. P02675. FP displacement of FITC-Tn7 peptide from fibrin DD(E); 0% = median of compound wells per plate. inhibition, % at 8.3 µM. 370,000 tested, 0.13% active. AID 720508;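 active = inhibition above the mean of compounds falling within the control limits plus 3 SD of them, cut at about 14% in these data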
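assay system = human clot-derived fibrin DD(E) complex | quantity = Fibrin-DD(E) at 2 µM final | timing = 10 min preincubation, 3 h with tracer, room temperature | signal = fluorescence polarization | measure = percent inhibition | benchmarks = high control wells with 10 µM unlabelled Aha-Tn7 peptide (full inhibition) | replicates = singlicate testing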
Tn6 DDE FP = disrupts Tn6 cyclic peptide binding to fibrin D-Dimer-E complex. P02675. Fibrin DD(E) TRITC-Tn6 fluorescence polarization displacement. inhibition, % at 8.3 µM. 370,000 tested, 0.21% active. AID 720509;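 active = inhibition above a per-campaign cutoff: mean of compounds within control limits plus 3 SD, cut at about 15% in these data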
ARFGAP1 inhibitor = inhibitors of rat ARFGAP1. Arfgap1-stimulated ARF1 GTP hydrolysis, GDP FP detection. AID 651572. 360,000 tested, 0.26% active. inhibition, % at 16.5 µM;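 active = inhibition above a per-plate limit, mean inhibition of low control wells plus 3 SD, cut at about 25% in these data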
Target sequence (Q62848 1-136 limits assumed): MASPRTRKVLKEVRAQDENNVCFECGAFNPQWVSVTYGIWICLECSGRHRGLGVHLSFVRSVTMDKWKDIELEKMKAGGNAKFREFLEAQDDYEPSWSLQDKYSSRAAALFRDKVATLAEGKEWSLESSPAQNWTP
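Material – truncated rat Arfgap1 GAP domain · Buffer or medium – HEPES-based buffer, pH 7.5 · Reagent – human ARF1(Δ1-17)-GTP substrate · Dosing – 16.5 µM single point, 1.26% DMSO · Schedule – GTP hydrolysis reaction 2 h at 25 °C · Technique – GDP detection by fluorescence polarization · Benchmarks – No-Arfgap1 wells (100%) versus DMSO full-reaction wells (0%) · Repeats – single replicate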
ASAP1 inh confirm = ASAP1 inhibition confirmed. 620 tested, 37% active. ASAP1-stimulated Arf1 GTPase, GDP fluorescence polarization. inhibition, % at 16.5 µM. shares compounds with ASAP1 inh;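 active = mean inhibition over triplicates exceeds the hit threshold derived for the earlier primary screening run, cut at about 25% in these data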
ARFGAP1 inh conf = confirmation of rat ARFGAP1 inhibitors. shares compounds with ARFGAP1 inhibitor. ARFGAP1-stimulated ARF1 GTP hydrolysis, GDP tracer FP. inhibition, % at 16.5 µM. 890 tested, 30% active;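 active = average inhibition over triplicates above the hit cutoff set in the earlier primary screen, cut at about 25% in these data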
Tn6 DDE ctr = DD(E)-Tn6 binding inhibition, counter-screen | 680 tested, 2% active | inhibition, % at 8.3 µM | shares compounds with Tn6 DDE FP | Fibrin DD(E), TRITC-Tn6 fluorescence polarization displacement; 0% = median of compound wells, not DMSO;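 active = inhibition above the mean of test compounds lying between the control limits plus 3 SD of those, cut at about 14% in these data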
Tn6 DDE conf = DD(E)-Tn6 binding inhibition, FP confirmation. shares compounds with Tn6 DDE FP. FP displacement of TRITC-Tn6 peptide from DD(E); 0% = per-plate median of test wells. inhibition, % at 8.3 µM. 680 tested, 10% active. AID 720631;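 active = inhibition above the mean of compounds lying within the control limits plus 3 SD, cut at about 16% in these data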
Large screens that a line does not name were inactive (follow-up assays come after a bar, where shown). Rows were chosen to be rich in hits. Some 0.74% of all compounds tested hit in one or more screens of this group.

Cc1ccc(NC(=O)CSc2nnc3ccc(-c4ccncc4)nn23)cc1	none
COc1ccc(C2C(C(=O)c3ccccc3)N3c4ccccc4C=CC3C2[N+](=O)[O-])cc1 (centres undefined)	ASAP1 inh 29, ARFGAP1 inhibitor 27 | ASAP1 inh confirm inactive | ARFGAP1 inh conf inactive
CCOC(=O)Cc1csc(NC(=O)CSc2ncnc3c2cnn3-c2ccccc2Cl)n1	ARFGAP1 inhibitor 35 | ARFGAP1 inh conf inactive
COc1ccc([C@H]2C[C@@H](n3cc(COC(=O)c4ccccc4)nn3)[C@H](O)CN2C(=O)C2CCCCC2)cc1	ARFGAP1 inhibitor 26.2 | ARFGAP1 inh conf inactive
CC1=[N+](C)c2ccc3ccccc3c2C1(C)C	ASAP1 inh 26, Tn6 DDE FP 55, ARFGAP1 inhibitor 31 | ASAP1 inh confirm inactive | ARFGAP1 inh conf inactive | Tn6 DDE ctr inactive | Tn6 DDE conf inactive
COCCCNC(=O)c1ccc(Cn2c(=O)c3ccccc3n(CC(=O)NCc3ccco3)c2=O)cc1	none
C[C@@H]1CN([C@H](C)CO)C(=O)CCCn2cc(nn2)CO[C@H]1CN(C)S(=O)(=O)c1cn(C)cn1	none
CC(C)C1CC(N(C)C)=CC(=S)N1 (centres undefined)	none
CC1=CC(C)(C)NC(=S)N1c1ccc(C)cc1	none
COC(=O)Cc1c([C@H](C)[C@@H](OC)c2ccccc2Br)nnn1Cc1ccccc1	none
COc1cccc(-c2ccc3c(c2)O[C@@H](CN(C)Cc2cncnc2)[C@@H](C)CN([C@H](C)CO)S3(=O)=O)c1	none
CCCc1cc(=O)[nH]c(SCC(=O)N2CCN(S(=O)(=O)c3ccc4ccccc4c3)CC2)n1	ARFGAP1 inhibitor 25 | ARFGAP1 inh conf inactive
c1ccc(C[C@H]2CN=C(Nc3ccccc3)N2CC2CCC2)cc1	none
CCCc1cc(=O)[nH]c(SCC(=O)N2CCN(S(=O)(=O)c3ccccc3)CC2)n1	none
CC(=O)Nc1ccc(C(=O)Nc2nc(-c3cccnc3)cs2)cc1	ASAP1 inh 29, ARFGAP1 inhibitor 26 | ASAP1 inh confirm 52 | ARFGAP1 inh conf 39
CCc1ccc(/C=C2\Oc3cc(OC(=O)N4CCOCC4)ccc3C2=O)cc1	none
CCCN(CCC)S(=O)(=O)c1cccc(C(=O)Nc2ccc3c(c2)OCO3)c1	ARFGAP1 inhibitor 47.3 | ARFGAP1 inh conf inactive
C[C@@H]1ON(C)[C@H]2C[C@H]3c4cc(-c5ccccc5)ccc4CCN3C[C@@H]12	none
O=C(Nc1ccc2oc(=O)ccc2c1)c1ccc(-c2cccc(Cl)c2)o1	none
O=C(N/N=C/C=C\c1ccccc1[N+](=O)[O-])c1cc(-c2ccc3ccccc3c2)n[nH]1	ARFGAP1 inhibitor 30 | ARFGAP1 inh conf inactive
O=[N+]([O-])c1ccc(C=NNC(=S)NN=Cc2ccc([N+](=O)[O-])cc2)cc1	ASAP1 inh 74, ARFGAP1 inhibitor 25 | ASAP1 inh confirm 164 | ARFGAP1 inh conf 182
COCCC1CCCCN1C(=O)c1cc(COc2cccc(C(C)=O)c2)on1 (centres undefined)	ARFGAP1 inhibitor 25.4 | ARFGAP1 inh conf inactive
Nc1ccc2c3c(cccc13)C(=O)N(c1ccccc1)C2=O	none
COc1ccccc1NS(=O)(=O)c1cc2c(cc1C)NC(=O)CO2	ARFGAP1 inhibitor 51 | ARFGAP1 inh conf inactive
COc1cccc2cc(-c3ccnc(N)n3)oc12	none
C[C@@H]1CN([C@@H](C)CO)C(=O)CCCn2cc(nn2)CO[C@H]1CN(C)C(=O)Nc1ccc(-c2cccs2)cc1	none
Cc1[nH][nH]c(=O)c1C(c1ccc(-c2cccc(C(=O)O)c2)o1)c1c(C)[nH][nH]c1=O	ASAP1 inh 26, ARFGAP1 inhibitor 31 | ASAP1 inh confirm inactive | ARFGAP1 inh conf inactive
CCc1ccc(-c2cc(C(=O)N/N=C/c3ccccn3)[nH]n2)cc1	none
Cc1ccc(S(=O)(=O)NCCc2nc3ccccc3[nH]2)cc1	none
Cc1ccc(-n2nc3cc(C)c(N)cc3n2)cc1	none
O=C(c1cc2ccccc2o1)N1CCCCCC1	none
C=CCN(CC=C)C(=S)Nc1ccc2nsnc2c1	ARFGAP1 inhibitor 32 | ARFGAP1 inh conf inactive
NC(=O)N/N=C\c1cc(Br)ccc1O	none
COc1ccc2c(c1)[C@@]1(OCCC=C[C@H]1C)C(=O)N2C/C=C(\C)CCC=C(C)C	none
Cc1cccc(Nc2nc(-c3ccc4c(c3)OCCO4)cs2)c1	ARFGAP1 inhibitor 26 | ARFGAP1 inh conf inactive
CC(=O)c1ccc(NC2=C(N3CCOCC3)C(=O)c3ccccc3C2=O)cc1	ASAP1 inh 27, ARFGAP1 inhibitor 25 | ASAP1 inh confirm inactive | ARFGAP1 inh conf inactive
COC(=O)c1ccc2nc(-c3ccc(Cl)cc3)c(Cc3ccccc3)n2c1	none
O=C(Nc1cccc(-c2nc3ccccc3[nH]2)c1)c1cccc(NC(=O)c2ccco2)c1	ASAP1 inh 44, Tn6 DDE FP 86, ARFGAP1 inhibitor 77 | ASAP1 inh confirm 76 | ARFGAP1 inh conf 123 | Tn6 DDE ctr inactive | Tn6 DDE conf 30
C=CCCC(=O)N(Cc1ccccc1)c1ccccc1C(=O)Nc1cc(OC)ccc1OC	none (no result: ASAP1 inh, ARFGAP1 inhibitor)
CC(C)OCCCNC(=O)Cn1ncc2c(=O)oc3ccccc3c21	none
COC(=O)C1=C(C)N(Cc2cccc(C(F)(F)F)c2)C(=NCc2ccc(OC)cc2)NC1c1ccc(Cl)cc1 (centres undefined)	none
CN1CCCC1(C)C(=O)Nc1ccc(-n2cccc2)cc1 (centres undefined)	none
COc1ccc(-c2cc(=O)c3cccc(CC(=O)O)c3o2)cc1	none
COc1ccc(-n2cc(CN(C)C(C)c3ccncn3)c(-c3cccc(F)c3)n2)cc1 (centres undefined)	ARFGAP1 inhibitor 27 | ARFGAP1 inh conf inactive
CC1CCC(CN2C(Nc3ccccc3)=NC[C@@H]2Cc2ccccc2)CC1 (some centres undefined)	ARFGAP1 inhibitor 28 | ARFGAP1 inh conf inactive
COc1ccc(/C=N/Nc2cc(C)nc3ccc(OC)cc23)c(OC)c1	ASAP1 inh 43, ARFGAP1 inhibitor 33 | ASAP1 inh confirm 93 | ARFGAP1 inh conf 93
CCCN(CCC)CCCNC(=O)c1cc2c(-c3ccc(OC)c(OC)c3)nn(C)c2s1	ARFGAP1 inhibitor 47 | ARFGAP1 inh conf 85
CCN(CC)c1ccc(C(=C2C=CC(=[N+](CC)CC)C=C2)c2ccc(N(CC)CC)cc2)cc1	Tn6 DDE FP 84, ARFGAP1 inhibitor 36 | ARFGAP1 inh conf inactive
CN(C)Cc1c(C(C)(C)O)[nH]c2cc(F)ccc12	none
